# According to PMC3782865 (Journal of medicinal chemistry, 2013):
# “Also recorded” adds a separate entry of the source. Where a name gives a salt, the structure may show the parent alone. Read-outs that look alike come from different tables or passages of the source.
# Tests used:
# [1] = test system: cathepsins in NCI-H929 cells; experiment: Cathepsins activity assay; assay type: cell-based; conditions: 6 h treatment, Z-FR-amc
# In short: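 Treated and mock-treated cells were washed in PBS and permeabilised on ice with 0.05% digitonin in Tris-HCl pH 7.5 buffer. Cytosol was removed by centrifugation (15 min, 20 000g, 4 °C), and pellets were lysed in Bis-Tris pH 5.5/0.5% CHAPS. Protein-normalised acidic extracts were added to 40 µM substrate in phosphate buffer pH 6.0 with EDTA and DTT. Amc fluorescence was read continuously for 30 min, with rates taken from progress-curve slopes.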
# [2] = biological target: T1, proteasome trypsin-like sites (Mus musculus, UniProt P70195); experiment: Inhibition of trypsin-like sites in mice; assay type: in vivo; conditions: manuscript in preparation
# T1 sequence (P70195 44-277): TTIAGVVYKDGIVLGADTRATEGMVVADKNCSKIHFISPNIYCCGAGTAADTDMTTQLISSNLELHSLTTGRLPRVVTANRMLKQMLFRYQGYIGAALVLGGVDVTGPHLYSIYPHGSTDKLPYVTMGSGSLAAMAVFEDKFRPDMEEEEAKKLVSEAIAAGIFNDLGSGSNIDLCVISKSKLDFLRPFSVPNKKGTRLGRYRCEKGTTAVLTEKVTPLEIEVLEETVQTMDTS
# [3] = test system: proteasome trypsin-like (Tr-L) sites in NCI-H929 and RPMI-8226 multiple myeloma cells; assay type: cell-based; conditions: for IC50: ProteasomeGlo
# RPMI-8226 cells [4] = experiment: Viability of RPMI-8226 cells, Alamar Blue assay; assay type: cell-based; conditions: for Toxicity to cells as a single agent: 4a 1 µM, 3 27 µM
# In short: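 RPMI-8226 myeloma cells grown in RPMI-1640 with 10% FBS, penicillin, streptomycin and plasmocin in a humidified 5% CO2 incubator. Cells were exposed to bortezomib or carfilzomib for 1 h, then to test compound (1 µM or 27 µM) or mock for 47 h. Viable cells were measured by Alamar Blue dye conversion. Mean ± SEM of three (bortezomib) or two to seven (carfilzomib) biological replicates.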
# [5] = biological target: proteasome active sites (β2, β5) in extracts of HEK-293T cells (Homo sapiens, UniProt P28074+Q99436); experiment: Competition assays in HEK-293T cell lysate with activity-based probes; assay type: biochemical; conditions: HEK-293 extracts
# [6] = test system: trypsin-like (Tr-L) sites of purified 26S proteasomes from rabbit muscles; experiment: Inhibition of purified 26S proteasomes, trypsin-like sites; assay type: biochemical; conditions: purified rabbit 26S proteasomes
# RPMI-8226 cells [7] = conditions: cited from earlier work
# [8] = biological target: T2, proteasome caspase-like (Casp-L) sites in NCI-H929 and RPMI-8226 multiple myeloma cells (Homo sapiens, UniProt P28072); assay type: cell-based
# T2 sequence (P28072 1-239): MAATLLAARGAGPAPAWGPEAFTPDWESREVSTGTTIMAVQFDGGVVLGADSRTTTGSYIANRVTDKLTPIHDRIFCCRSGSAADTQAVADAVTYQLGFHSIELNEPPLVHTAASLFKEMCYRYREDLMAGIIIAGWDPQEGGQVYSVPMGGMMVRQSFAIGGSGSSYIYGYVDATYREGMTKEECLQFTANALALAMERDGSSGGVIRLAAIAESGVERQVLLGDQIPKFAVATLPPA
# [9] = read-out: IC50 Tr-L, NCI-H929, NCI-H929 cells, 6 h treatment
compound,measurement,setting,value
"CC(C)C[C@H](NC(=O)[C@H](Cc1ccccc1)N=[N+]=[N-])C(=O)N[C@@H](CC(C)C)C(=O)N[C@H](/C=C/S(C)(=O)=O)Cc1ccc(CN)cc1 [compound 4a, N3Phe-Leu-Leu-Phe(4-CH2NH2)VS TFA Salt]",Inhibition of cathepsins in cells,[1],Partial inhibition of cathepsins
same,Inhibition of trypsin-like sites in mice,[2],capable of inhibiting trypsin-like sites in mice
same,Treatment time to steady-state inhibition of trypsin-like activity,[3]; RPMI-8226 cells,1 h
same,Toxicity to cells as a single agent,RPMI-8226 cells [4],not toxic; also recorded: no effect on cells when used as a single agent
same,Sensitization to bortezomib,"RPMI-8226 cells [4]; bortezomib 1 h, then 47 h 4a (1 µM)",sensitized them to bortezomib
CC1=CC(C)=[N+]2C1=C(CCCCc1cn([C@@H](Cc3ccccc3)C(=O)N[C@@H](Cc3ccc(CN)cc3)C(=O)N[C@@H](CC(C)C)C(=O)N[C@H](/C=C/S(C)(=O)=O)Cc3ccc(CN)cc3)nn1)c1c(C)cc(C)n1[B-]2(F)F [compound 20],Inhibition/labeling of proteasome active sites in extracts,[5],reduced the specificity
CC(C)C[C@H](NC(=O)[C@H](Cc1ccc(N)cc1)NC(=O)[C@H](Cc1ccccc1)N=[N+]=[N-])C(=O)N[C@H](/C=C/S(C)(=O)=O)Cc1ccc(CN)cc1 [compound 11],Inhibition of cathepsins in cells,[1],behaved similarly to 4a
"CC1=CC(C)=[N+]2C1=C(CCCCc1cn([C@@H](Cc3ccccc3)C(=O)N[C@@H](CC(C)C)C(=O)N[C@@H](CC(C)C)C(=O)N[C@H](/C=C/S(C)(=O)=O)Cc3ccc(CN)cc3)nn1)c1c(C)cc(C)n1[B-]2(F)F [compound 19, Bodipy-triazole-Phe-Leu-Leu-Phe(4-CH2NH2)VS TFA Salt]",Inhibition/labeling of proteasome active sites in extracts,[5],reacted with β2 and β5 subunits
"O=C(CCCCCCC(=O)Nc1ccccc1)NO [varinostat, reference compound]",Viability,"RPMI-8226 cells [4]; 1 µM, 48 h treatment, single agent",38.6 ± 0.5%
Cc1c(O)cccc1C(=O)N[C@H](C(=O)N[C@@H](CO)C(=O)N[C@H](/C=C/S(C)(=O)=O)Cc1ccc(N)cc1)C(C)C [compound 9],IC50 (Chym-L)/IC50 (Tr-L),[6],≪0.0067
CC(C)C[C@H](NC(=O)[C@H](Cc1ccc(CN)cc1)NC(=O)[C@H](Cc1ccccc1)N=[N+]=[N-])C(=O)N[C@H](/C=C/S(C)(=O)=O)Cc1ccc(CN)cc1 [compound 12],Inhibition of cathepsins in cells,[1],slightly more potent inhibitor of cathepsins
same,Inhibition/labeling of proteasome active sites in extracts,[5],most potent inhibitor in extracts
CC(=O)N[C@@H](CC(C)C)C(=O)N[C@@H](CC(C)C)C(=O)N[C@@H](CCCNC(=N)N)C(=O)[C@@]1(C)CO1 [1a],IC50 (Chym-L)/IC50 (Tr-L),[6],>30
Cc1c(O)cccc1C(=O)N[C@H](C(=O)N[C@@H](CO)C(=O)N[C@@H](CCCNC(=N)N)C(=O)[C@@]1(C)CO1)C(C)C [compound 3],Toxicity to myeloma cells as a single agent,RPMI-8226 cells [7],not toxic
same,Treatment time to steady-state inhibition of trypsin-like activity,[3]; RPMI-8226 cells,> 6 h
same,IC50,[3]; [9],900 nM
same,Toxicity to cells as a single agent,RPMI-8226 cells [4],no effect on cells when used as a single agent
same,IC50,[8],> 30000 nM
CC(C)C[C@@H](/C=C/S(C)(=O)=O)NC(=O)[C@H](CC(C)C)NC(=O)[C@H](Cc1ccc(N)cc1)NC(=O)[C@H](Cc1ccccc1)N=[N+]=[N-] [compound 16],IC50 (Chym-L)/IC50 (Tr-L),[6],<0.00017
CC(C)C[C@H](NC(=O)[C@H](Cc1ccncc1)NC(=O)[C@H](Cc1ccccc1)N=[N+]=[N-])C(=O)N[C@H](/C=C/S(C)(=O)=O)Cc1ccc(CN)cc1 [compound 10],Inhibition of cathepsins in cells,[1],partly reduced cathepsin activity
CC(=O)N[C@@H](CCCNC(=N)N)C(=O)N[C@@H](CC(C)C)C(=O)N[C@@H](CCCNC(=N)N)C(=O)[C@@]1(C)CO1 [compound 2],IC50 (Chym-L)/IC50 (Tr-L),[6],>375
Cc1c(O)cccc1C(=O)N[C@H](C(=O)N[C@@H](CO)C(=O)N[C@H](/C=C/S(C)(=O)=O)Cc1ccc(CN)cc1)C(C)C [compound 8],Inhibition of cathepsins in cells,[1],did not cause any inhibition of cathepsins
same,Difference in inhibition of trypsin-like activity (IC50) between NCI-H929 and RPMI-8226 cells,[3]; 6 h treatment,greater than 10 fold
same,IC50,[3]; [9],200 nM
same,IC50,"[3]; read-out: IC50 Tr-L, RPMI-8226, RPMI-8226 cells, 6 h treatment",3200 nM
same,IC50,[8],> 30000 nM
